Calls of active or inactive are those of the source. No cut-off for these calls is given here.

Results on one compound are retold here after ChEMBL document CHEMBL2331364, “A synthetic dolastatin 10 analogue suppresses microtubule dynamics, inhibits cell proliferation, and induces apoptotic cell death” (J Med Chem, 2013).

Assay [1] relates to HeLa. Nature of the assay: Induction of apoptosis in human HeLa cells assessed as apoptotic cells at 35 nM after 10 hrs by annexin V-FITC/propidium iodide staining-based FACS analysis. Type of assay: functional. Put shortly: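 HeLa cells were exposed to 35 nM for 10 or 24 h, stained with annexin V and propidium iodide using a kit, and apoptotic cells were quantified by FACS. Nocodazole (700 nM) served as comparator.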
In general terms: A flow cytometer gives signals particle by particle.

The test system of assay [2] is MCF7. Nature of the assay: Inhibition of microtubule (unknown origin) dynamics in GFP-tubulin transfected human MCF7 cells assessed as microtubule growth time at 15 nM by confocal laser scanning microscopy (reference value: 37 +/- 6 %). It is filed as cell-based. Details: scale not given: the % may be the effect or the level left. Put shortly: (§1)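 EGFP-tubulin-transfected MCF-7 cells grown in EMEM with 10% FBS at 37 °C in 5% CO2, exposed to 15 nM compound (DMSO vehicle) or vehicle. Individual microtubules were followed by time-lapse confocal laser scanning microscopy and life-history traces were recorded. Kinetic parameters were derived from these traces, 20 microtubules per condition. Significance was tested by one-way ANOVA.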

For assay [3], the system named is HeLa. Nature of the assay: Inhibition of mitosis in human HeLa cells assessed as mitotic index ratio at 30 nM after 48 hrs by Hoechst 33258 DNA staining assay (reference value: 3). It is filed as functional. Put shortly: (§2)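 HeLa cells were treated with vehicle or 7, 15 or 30 nM compound for 24 or 48 h. DNA was stained with Hoechst 33258, and mitotic cells were counted by fluorescence microscopy to give the mitotic index, compared against vehicle-treated cells.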

The subject of assay [4] is HeLa. As to the kind of experiment: Inhibition of mitosis in human HeLa cells assessed as mitotic index ratio at 15 nM after 24 hrs by Hoechst 33258 DNA staining assay (reference value: 3.2). Type of assay: functional. Put shortly: as §2
A further assay is filed under the species Homo sapiens. As to the kind of experiment: Inhibition of microtubule (unknown origin) assembly at 5 uM incubated for 15 mins prior to GTP addition measured for 30 mins by 90 degree light scattering-based fluorescence spectrophotometric method. The essentials:
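MAP-rich tubulin (1 mg/mL) was preincubated with 1, 3, 5 or 10 μM in PEM buffer (25 mM Pipes pH 6.8, 3 mM MgCl2, 1 mM EGTA) for 15 min on ice. GTP (1 mM) was then added and assembly monitored by 90° light scattering at 400 nm for 30 min at 37 °C.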

Assay [5] has as its system MCF7. Nature of the assay: Inhibition of microtubule (unknown origin) dynamics in GFP-tubulin transfected human MCF7 cells assessed as decrease in microtubule dynamicity at 15 nM by confocal laser scanning microscopy relative to control. It is filed as cell-based. Put shortly:
(§3)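 EGFP-tubulin transfected MCF-7 cells were treated with vehicle or 15 nM, and individual microtubules were tracked by confocal laser scanning microscopy, 20 microtubules per condition. Life-history parameters were derived as previously described. Significance was tested by one-way ANOVA.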

The test system of assay [6] is HeLa. As to the kind of experiment: Induction of apoptosis in human HeLa cells assessed as procaspase-3 activation at 30 nM after 24 hrs by Western blot analysis. It is filed as functional, cell-based. Put shortly: (§4)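 HeLa cells were treated with vehicle or 30 nM for 24 h and washed twice in PBS. Lysates were Western blotted with antibodies to JNK1, phospho-JNK, procaspase-3 and PARP.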
For orientation: In western blotting, separated proteins are transferred to a membrane and probed.

Assay [7] deals with HeLa. Nature of the assay: Induction of mitotic microtubule depolymerization in human HeLa cells at 30 nM after 24 hrs by Hoechst 33258 dye-based fluorescence microscopy. Type of assay: cell-based.
Assay [8] relates to HeLa. Nature of the assay: Induction of apoptosis in human HeLa cells assessed as early apoptotic cells at 7 to 15 nM after 24 hrs by annexin V/propidium iodide staining-based FACS flow cytometry. It is filed as functional, cell-based. Put shortly: (§5)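 HeLa cells were grown with vehicle (0.1% DMSO) or 7, 15 and 30 nM for 24 h and stained with an annexin V/propidium iodide kit. Stage was scored as annexin V-positive with weak PI (early/mid) or positive for both (late).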

The subject of assay [9] is HeLa. Nature of the assay: Induction of mitotic microtubule depolymerization in human HeLa cells at 7 nM after 24 hrs by Hoechst 33258 dye-based fluorescence microscopy relative to control. Type of assay: cell-based.
A further assay concerns the target Tubulin. Nature of the assay: Binding affinity to tubulin (unknown origin) after 15 mins by fluorescence spectrophotometry. Type of assay: protein-complex assay, Homo sapiens. Put shortly: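 Goat brain tubulin (2 μM) was incubated with ligand (5–100 μM) in 25 mM Pipes pH 6.8 for 15 min at 25 °C, read with excitation 295 nm and emission 336 nm in a 0.3 cm cell. No inner-filter correction was applied. ΔF was fitted to a quadratic binding equation to give Kd. Value is the average of five independent experiments.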

The test system of assay [10] is HeLa. As to the kind of experiment: Antimitotic activity in human HeLa cells assessed as increase in phosphohistone H3 (Ser10) positive cell population at 15 nM after 24 hrs by fluorescence microscopic analysis (reference value: 3 +/- 0.3 %). It is filed as functional.
Assay [11] deals with HeLa. As to the kind of experiment: Cytotoxicity against human HeLa cells after 24 to 48 hrs by trypan blue assay. It is filed as functional, cell-based. The essentials: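 Cells were seeded at 1 × 10^5 cells/mL, grown 24 h at 37 °C in 5% CO2, then given vehicle (0.1% DMSO) or 1–80 nM for a further 24 or 48 h. Attached plus floating cells were counted after trypan blue staining. Percent inhibition was plotted against concentration to give IC50. Average of three independent experiments.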

Assay [12] has as its system HeLa. As to the kind of experiment: Antimitotic activity in human HeLa cells assessed as increase in phosphohistone H3 (Ser10) positive cell population at 30 nM after 24 hrs by fluorescence microscopic analysis (reference value: 3 +/- 0.3 %). Type of assay: functional.
The species named for another assay is Capra hircus. Nature of the assay: Inhibition of goat brain tubulin polymerization at 5 uM incubated for 20 mins prior to GTP addition measured for 30 mins by 90 degree light scattering-based fluorescence spectrophotometric method. Put shortly: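 Goat brain tubulin (10 μM) was preincubated with compound (5 μM; or 1, 5, 7, 10 μM) in 1 M monosodium glutamate, 3 mM MgCl2, 1 mM EGTA, 25 mM Pipes pH 6.8 on ice for 20 min. GTP (1 mM) was then added and assembly followed by 90° light scattering at 400 nm for 30 min at 37 °C. Experiment run twice.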

Assay [13] concerns HeLa. Nature of the assay: Induction of mitotic microtubule depolymerization in human HeLa cells assessed as unorganized chromosomes at metaphase plate at 15 nM after 24 hrs by Hoechst 33258 dye-based fluorescence microscopy. Type of assay: cell-based.
Assay [14] relates to MCF7. As to the kind of experiment: Inhibition of microtubule (unknown origin) dynamics in GFP-tubulin transfected human MCF7 cells assessed as increase in microtubule rescue frequency at 15 nM by confocal laser scanning microscopy relative to control. It is filed as cell-based. The essentials: as §1
Assay [15] has as its system HeLa. Nature of the assay: Induction of apoptosis in human HeLa cells assessed as activated JNK1 level at 30 nM after 24 hrs by Western blot analysis relative to control. It is filed as functional, cell-based. The essentials:
as §4

Assay [16] has as its system HeLa. As to the kind of experiment: Induction of interphase microtubule depolymerization in human HeLa cells at 30 nM after 24 hrs by Hoechst 33258 dye-based fluorescence microscopy. Type of assay: cell-based.
Assay [17] deals with MCF7. Nature of the assay: Inhibition of microtubule (unknown origin) dynamics in GFP-tubulin transfected human MCF7 cells assessed as microtubule catastrophe events at 15 nM by confocal laser scanning microscopy (reference value: 4 +/- 1.2 events/min). Type of assay: cell-based. The essentials: as §1
For assay [18], the system named is MCF7. As to the kind of experiment: Inhibition of microtubule (unknown origin) dynamics in GFP-tubulin transfected human MCF7 cells assessed as decrease in microtubule growth at 15 nM by confocal laser scanning microscopy relative to control. It is filed as cell-based. The essentials:
as §3

Assay [19] has as its system HeLa. As to the kind of experiment: Induction of apoptosis in human HeLa cells assessed as late apoptotic cells at 30 nM after 24 hrs by annexin V/propidium iodide staining-based FACS flow cytometry. Type of assay: functional, cell-based. The essentials:
as §5

The test system of assay [20] is HeLa. As to the kind of experiment: Inhibition of mitosis in human HeLa cells assessed as mitotic index ratio at 7 nM after 24 hrs by Hoechst 33258 DNA staining assay (reference value: 3.2). Type of assay: functional. The essentials: as §2

The term inhibition denotes the change of the read-out against control, counted positive when it falls. A word on the Kd: it is a measure of binding affinity in units of concentration. In general, IC50 refers to the concentration needed to halve the response being measured. Consider `CC[C@H](C)[C@@H]([C@@H](CC(=O)NC[C@H]1O[C@H](C(=O)NCCc2ccccc2)[C@@H](OC)[C@@H]1OC)OC)N(C)C(=O)[C@@H](NC(=O)[C@@H](NC)C(C)C)C(C)C`, for which the Activity with HeLa [1] was 22.4%; in the assay with MCF7 [2], 21%; with HeLa [10], 11%; in the assay on HeLa [12], 14%; in the assay on MCF7 [17] it was 3 min⁻¹. For the same compound, the Ratio is 16 in the assay with HeLa [3], 9 in the assay on HeLa [4] and 6 in the assay on HeLa [20]. For the same compound, the inhibition came to 48% in the assay listed under Homo sapiens; 50% in the assay with MCF7 [5]; 37% in the assay filed under Capra hircus; 40% in the assay on MCF7 [14]; 31% in the assay with MCF7 [18]. Moreover, the outcome with HeLa [6], in the assay on HeLa [7], in the assay with HeLa [8], with HeLa [13], in the assay on HeLa [15] and in the assay with HeLa [16] was Active. Also, the outcome in the assay on HeLa [19] was Active. In addition, the outcome with HeLa [9] was inactive. On Tubulin, this compound displayed an equilibrium dissociation constant (Kd) of 29.4 µM. In the assay with HeLa [11], this compound returned a concentration for half-maximal inhibition (IC50) of 0.0068 µM.
